Data as given in ChEMBL document CHEMBL4316604, “Discovery of Isaindigotone Derivatives as Novel Bloom's Syndrome Protein (BLM) Helicase Inhibitors That Disrupt the BLM/DNA Interactions and Regulate the Homologous Recombination Repair” (J Med Chem, 2019).
pKd: −log10 of the molar value. Calls of active or inactive are those of the source. The calls are words filed in the database; no cut-off is given here.

How the values were obtained:
[1] = molecular target: T1, RecQ-like DNA helicase BLM (Homo sapiens, UniProt P54132); experiment: Inhibition of His-tagged BLM (unknown origin) expressed in Escherichia coli BL21 (DE3) assessed as reduction in BLM helicase unwinding activity at 1 uM using 5'-biotin labeled forked-DNA as substrate after 1 hr by PAGE analysis
Procedure, shortened: (§1)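 BLM642-1296 (His-tagged, E. coli BL21(DE3)) preincubated with ligand (1.0, 10, 50 μM; ≤1% DMSO) for 1 h at 4 °C. Reaction: 8 nM annealed 5′-biotin duplex forked DNA, 32 nM BLM, 2 mM ATP, 0.1% BSA, 1 h.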

[2] = molecular target: T1, RecQ-like DNA helicase BLM; experiment: Inhibition of ATP hydrolysis activity of His-tagged BLM (unknown origin) expressed in Escherichia coli BL21 (DE3) at 1 to 10 uM
[3] = molecular target: T1, RecQ-like DNA helicase BLM; experiment: Inhibition of BLM recruitment to DSB sites on HRR in human HCT116 cells at 0.5 to 1 uM after 48 hrs by ChIP assay; assay type: cell-based
Procedure, shortened: (§2)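 HCT116 cells co-transfected with HRR(−) reporter DSB model (or chromosomal I-SceI DSBs) and I-SceI; after 24 h given 0–2 μM ligand for 24 h. Crosslinked in 1% formaldehyde, chromatin digested by micrococcal nuclease to 0.2–0.5 kb, IP with anti-BLM or anti-RAD51 (IgG control). qPCR at DSB sites, normalised to untreated; triplicate.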

[4] = tested on: RecQ-like DNA helicase BLM (Homo sapiens), P54132 [E1143A]; experiment: Inhibition of His-tagged BLM E1143A mutant (unknown origin) binding to DNA assessed as effect on unbound DNA
Procedure, shortened: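 Biotinylated forked DNA (50 nM) immobilised on streptavidin plates overnight at 4 °C. BLM or mutant (100 nM final) premixed with serially halved ligand in 3% BSA blocking buffer, ≤1% DMSO, 1 h on ice. Applied to the blocked plate for 1 h at 37 °C. Bound BLM detected with anti-BLM and HRP secondary, TMB, A450; Hill fit.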

HCT-116 [5] = experiment: Chemosensitization activity in human HCT116 cells assessed as cisplatin-induced antiproliferative activity at 1.25 uM in presence of cisplatin and BLM siRNA after 24 hrs by MTT assay (reference value: 15.4%); assay type: functional, cell-based
[6] = molecular target: RecQ-like DNA helicase BLM (Homo sapiens, UniProt P54132, I1168A); experiment: Binding affinity to His-tagged BLM I1168A mutant (unknown origin) expressed in Escherichia coli BL21 (DE3) by ITC assay
Procedure, shortened: (§3)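 ITC at 25 °C in 2 mM MgCl2, 10 mM KH2PO4, pH 7.5: ligand (0.6 mM, syringe) titrated in 10 μL injections, 300 s apart, into BLM642-1296 wild-type or point mutant, or DNA (0.04 mM, cell). His-tagged BLM from E. coli BL21(DE3), induced with […] at 16 °C for 24 h. Heats integrated, fitted to 1:1 model for KD.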

HCT-116 [7] = experiment: Chemosensitization activity in human HCT116 cells assessed as RI-I-induced antiproliferative activity at 1.25 uM in presence of RI-I after 24 hrs by MTT assay; assay type: functional, cell-based
HCT-116 [8] = experiment: Induction of apoptosis in human HCT116 cells assessed as increase in cleaved caspase 7 expression at 2 uM after 48 hrs by Western blot analysis; assay type: functional, cell-based
Procedure, shortened: (§4)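 HCT116 cells treated with ligand (DNA-damage proteins 24 h, apoptosis proteins 48 h), lysed in RIPA at 4 °C. 40 μg protein per lane resolved by SDS-PAGE, blotted to PVDF, probed with damage and apoptosis antibody panels; β-actin loading control; chemiluminescent detection.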

[9] = molecular target: T1, RecQ-like DNA helicase BLM; experiment: Inhibition of His-tagged BLM (unknown origin) expressed in Escherichia coli BL21 (DE3) assessed as reduction in BLM helicase unwinding activity at 50 uM using 5'-biotin labeled forked-DNA as substrate after 1 hr by PAGE analysis; procedure, shortened: as §1
HCT-116 [10] = experiment: Induction of apoptosis in human HCT116 cells assessed as apoptotic cells after 48 hrs by Hoechst/propidium iodide-staining based flow cytometry; assay type: functional, cell-based
[11] = molecular target: T1, RecQ-like DNA helicase BLM; experiment: Inhibition of 5'-biotin labeled forked-DNA binding to BLM in human HCT116 cells assessed as increase in unbound DNA levels at 1 uM after 1 hr by Western blot-based pull down assay; assay type: cell-based
Procedure, shortened: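 Biotinylated duplex forked DNA loaded on streptavidin magnetic beads overnight at 4 °C. HCT116 RIPA lysate incubated with beads plus ligand for 1 h at 25 °C. Bead eluate and supernatant analysed for BLM by SDS-PAGE/western blot.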

[12] = molecular target: RecQ-like DNA helicase BLM (Homo sapiens, UniProt P54132, Y995A); experiment: Binding affinity to His-tagged BLM Y995A mutant (unknown origin) expressed in Escherichia coli BL21 (DE3) by ITC assay; procedure, shortened: as §3
HCT-116 [13] = experiment: Induction of apoptosis in human HCT116 cells assessed as up-regulation of CHK1 phosphorylation up to 2 uM after 24 hrs by Western blot analysis
HCT-116 [14] = experiment: Antiproliferative activity against human HCT116 cells after 24 hrs in presence of siRNA by MTT assay; assay type: functional, cell-based; details: in the assay text read “after 48 hrs” for “after 24 hrs”
Procedure, shortened: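 HCT116 cells (5×10^3/well) grown 24 h, then exposed to 0–50 μM test agent; for knockdown, cells pre-treated with 50 nM BLM siRNA for 24 h first.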

[15] = molecular target: T1, RecQ-like DNA helicase BLM; experiment: Inhibition of BLM in human HCT116 cells assessed as induction of RAD51 recruitment to DSB sites on chromosomes at 0.5 to 1 uM after 48 hrs by ChIP assay; assay type: cell-based; procedure, shortened: as §2
HCT-116 [16] = experiment: Induction of apoptosis in human HCT116 cells assessed as up-regulation of p53 phosphorylation up to 2 uM after 48 hrs by Western blot analysis; assay type: functional, cell-based
[17] = molecular target: T1, RecQ-like DNA helicase BLM; experiment: Inhibition of BLM in human HCT116 cells assessed as induction of RAD51 recruitment to DSB sites on HRR at 0.5 to 1 uM after 48 hrs by ChIP assay; assay type: cell-based; procedure, shortened: as §2
[18] = molecular target: RecQ-like DNA helicase BLM (Homo sapiens, UniProt P54132, M1111A); experiment: Binding affinity to His-tagged BLM M1111A mutant (unknown origin) expressed in Escherichia coli BL21 (DE3) by ITC assay; procedure, shortened: as §3
[19] = molecular target: RecQ-like DNA helicase BLM (Homo sapiens, UniProt P54132, E1143A); experiment: Binding affinity to His-tagged BLM E1143A mutant (unknown origin) expressed in Escherichia coli BL21 (DE3) by ITC assay; procedure, shortened: as §3
HCT-116 [20] = experiment: Effect on RAD51 protein expression in human HCT116 cells at 1 to 2 after 24 hrs; assay type: functional, cell-based; procedure, shortened: as §4
HCT-116 [21] = experiment: Antiproliferative activity against human HCT116 cells up to 2 uM incubated up to 15 days by MTT assay; assay type: functional, cell-based

T1 sequence (P54132 whole entry): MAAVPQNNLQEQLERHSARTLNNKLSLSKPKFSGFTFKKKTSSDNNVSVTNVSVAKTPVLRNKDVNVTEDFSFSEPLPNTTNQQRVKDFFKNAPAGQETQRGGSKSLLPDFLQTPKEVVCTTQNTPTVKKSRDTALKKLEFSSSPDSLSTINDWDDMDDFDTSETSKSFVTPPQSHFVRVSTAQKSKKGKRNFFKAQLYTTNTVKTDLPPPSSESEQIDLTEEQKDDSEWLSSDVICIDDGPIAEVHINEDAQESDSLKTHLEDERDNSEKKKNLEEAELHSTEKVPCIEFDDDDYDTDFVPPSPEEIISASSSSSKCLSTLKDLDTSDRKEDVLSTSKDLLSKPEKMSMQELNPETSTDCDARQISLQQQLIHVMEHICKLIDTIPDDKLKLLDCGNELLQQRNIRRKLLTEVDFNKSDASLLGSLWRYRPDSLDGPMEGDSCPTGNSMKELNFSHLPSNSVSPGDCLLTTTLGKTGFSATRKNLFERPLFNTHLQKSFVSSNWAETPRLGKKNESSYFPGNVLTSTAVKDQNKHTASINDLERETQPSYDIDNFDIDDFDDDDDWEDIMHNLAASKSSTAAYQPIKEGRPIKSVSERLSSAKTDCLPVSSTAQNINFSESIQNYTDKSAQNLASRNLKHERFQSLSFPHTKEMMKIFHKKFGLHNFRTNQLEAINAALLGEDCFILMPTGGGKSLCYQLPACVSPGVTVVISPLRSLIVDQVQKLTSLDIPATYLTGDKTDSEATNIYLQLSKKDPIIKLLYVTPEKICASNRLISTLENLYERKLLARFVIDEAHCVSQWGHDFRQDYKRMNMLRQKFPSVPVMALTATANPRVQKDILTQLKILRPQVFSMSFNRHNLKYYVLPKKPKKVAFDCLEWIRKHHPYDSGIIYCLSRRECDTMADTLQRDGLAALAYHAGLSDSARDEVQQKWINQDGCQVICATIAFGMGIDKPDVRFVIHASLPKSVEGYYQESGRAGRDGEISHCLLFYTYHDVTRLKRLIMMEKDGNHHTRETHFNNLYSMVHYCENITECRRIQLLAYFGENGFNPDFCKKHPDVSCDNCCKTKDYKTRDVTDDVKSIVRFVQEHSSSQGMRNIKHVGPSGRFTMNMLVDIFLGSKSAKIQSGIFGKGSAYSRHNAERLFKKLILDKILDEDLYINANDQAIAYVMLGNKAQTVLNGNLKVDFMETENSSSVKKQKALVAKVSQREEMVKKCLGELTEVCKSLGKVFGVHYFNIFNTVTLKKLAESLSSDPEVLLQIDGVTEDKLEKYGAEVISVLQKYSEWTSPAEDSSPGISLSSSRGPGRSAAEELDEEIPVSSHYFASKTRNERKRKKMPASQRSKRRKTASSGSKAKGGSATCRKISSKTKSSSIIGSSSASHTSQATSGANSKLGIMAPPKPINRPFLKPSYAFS
RecQ-like DNA helicase BLM (Homo sapiens), P54132 [E1143A], sequence (P54132 whole entry E1143A): as the sequence (P54132 whole entry) above, with E1143A counted along it
RecQ-like DNA helicase BLM (Homo sapiens, UniProt P54132, E1143A), sequence (P54132 whole entry E1143A): as the sequence (P54132 whole entry) above, with E1143A counted along it
RecQ-like DNA helicase BLM (Homo sapiens, UniProt P54132, M1111A), sequence (P54132 whole entry M1111A): as the sequence (P54132 whole entry) above, with M1111A counted along it
RecQ-like DNA helicase BLM (Homo sapiens, UniProt P54132, Y995A), sequence (P54132 whole entry Y995A): as the sequence (P54132 whole entry) above, with Y995A counted along it
RecQ-like DNA helicase BLM (Homo sapiens, UniProt P54132, I1168A), sequence (P54132 whole entry I1168A): as the sequence (P54132 whole entry) above, with I1168A counted along it

inhibition [1]: Active
inhibition [2]: inactive
inhibition [3]: Active
inhibition [4]: inactive
pKd [6]: 5.19
inhibition [9]: Active
inhibition [11]: 84.3%
pKd [12]: 5.30
inhibition [15]: Active
inhibition [17]: Active
pKd [18]: 5.31
pKd [19]: 5.22
Structure (SMILES): CCN(CC)CCCNc1cc2nc3n(c(=O)c2cc1F)CC/C3=C\c1ccc(C(C)C)cc1
Activity (HCT-116 [5]): Active
Activity (HCT-116 [7]): Active
Activity (HCT-116 [8]): Active
Activity (HCT-116 [10]): Dose-dependent effect
Activity (HCT-116 [13]): Dose-dependent effect
Activity (HCT-116 [14]): inactive
Activity (HCT-116 [16]): Dose-dependent effect
Activity (HCT-116 [20]): inactive
Activity (HCT-116 [21]): Active
